Among the data in ChEMBL document CHEMBL4321820, “Identification and Optimization of Mechanism-Based Fluoroallylamine Inhibitors of Lysyl Oxidase-like 2/3” (J Med Chem, 2019) are Activity, IC50 and bioavailability values, retold here.

pIC50: −log10 of the molar value.

One series relates to Mus musculus. The experiment in a line: Effect on plasma AST level in CCl4-induced BALB/c mouse model of liver fibrosis at 5 to 15 mg/kg, po administered once daily at week 4 to 6. The note with it: in vivo. The series is classed as ADME, organism-based. Put shortly: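 CCl4 liver fibrosis in female BALB/c mice: CCl4 i.p. (1 mL/kg 25% in olive oil) twice weekly for 6 weeks, sacrifice 48 h after final injection. Oral once-daily dosing weeks 1-6 or weeks 4-6; imatinib 50 mg/kg daily weeks 1-6. ALT and AST measured in plasma.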

The next series addresses T1, Protein-lysine 6-oxidase (Mus musculus, UniProt P28301).
T1 sequence (P28301 whole entry): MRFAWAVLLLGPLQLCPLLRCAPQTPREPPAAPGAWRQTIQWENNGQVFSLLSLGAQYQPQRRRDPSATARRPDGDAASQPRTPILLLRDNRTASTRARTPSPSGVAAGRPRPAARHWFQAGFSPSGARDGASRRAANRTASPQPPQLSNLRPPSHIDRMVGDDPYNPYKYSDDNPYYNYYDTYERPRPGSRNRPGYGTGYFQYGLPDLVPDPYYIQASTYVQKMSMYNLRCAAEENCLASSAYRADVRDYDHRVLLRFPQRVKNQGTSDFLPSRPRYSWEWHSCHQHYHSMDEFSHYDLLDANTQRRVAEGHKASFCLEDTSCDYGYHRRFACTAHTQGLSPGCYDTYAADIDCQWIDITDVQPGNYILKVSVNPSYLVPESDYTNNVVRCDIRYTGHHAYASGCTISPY
The experiment in a line: Inhibition of LOX in mouse lung fibroblast cells using putrescine as substrate preincubated with enzyme for 30 mins followed by substrate addition and measured every 2.5 mins for 30 mins by Amplex-Red oxidation assay. The essentials:
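LOX from conditioned medium of fibroblasts cultured from homogenized mouse lung, concentrated and isolated as for the human fibroblast enzyme, in 1.2 M urea/50 mM borate pH 8.2. 30 min preincubation with compound at 37 °C, then Amplex Red/HRP plus putrescine; fluorescence read every 2.5 min for 30 min.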

The next series addresses T2, Lysyl oxidase homolog 1 (Homo sapiens, UniProt Q08397).
T2 sequence (Q08397 whole entry): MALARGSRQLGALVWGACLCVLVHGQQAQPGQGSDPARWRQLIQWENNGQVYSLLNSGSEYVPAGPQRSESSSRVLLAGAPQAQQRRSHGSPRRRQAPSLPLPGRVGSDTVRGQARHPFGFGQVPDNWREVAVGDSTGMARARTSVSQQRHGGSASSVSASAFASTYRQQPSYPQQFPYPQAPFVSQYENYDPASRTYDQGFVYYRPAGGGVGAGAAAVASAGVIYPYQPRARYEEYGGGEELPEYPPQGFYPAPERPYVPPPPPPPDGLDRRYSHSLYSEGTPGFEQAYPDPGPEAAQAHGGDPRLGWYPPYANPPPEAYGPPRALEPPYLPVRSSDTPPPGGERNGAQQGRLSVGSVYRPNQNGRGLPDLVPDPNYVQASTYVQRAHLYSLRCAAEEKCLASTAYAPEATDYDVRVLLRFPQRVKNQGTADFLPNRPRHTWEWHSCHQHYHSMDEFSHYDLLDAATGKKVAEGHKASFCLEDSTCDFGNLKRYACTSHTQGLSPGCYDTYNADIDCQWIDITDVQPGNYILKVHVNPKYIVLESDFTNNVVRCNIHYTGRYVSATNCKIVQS
The experiment in a line: Inhibition of recombinant human LOXL1 using putrescine as substrate preincubated with enzyme for 30 mins followed by substrate addition and measured every 2.5 mins for 30 mins by Amplex-Red oxidation assay. The essentials:
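Recombinant human LOXL1 expressed and purified from cDNA; 30 min preincubation with compound at 37 °C in urea/borate buffer, then Amplex Red/HRP with 10 mM putrescine; H2O2 fluorescence read every 2.5 min for 30 min at 37 °C.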

Series [1] in a line: Oral bioavailability in rat. The note with it: in vivo. Type of series: ADME, organism-based.
The target of a further series is T3, Lysyl oxidase homolog 2 (Homo sapiens, UniProt Q9Y4K0).
T3 sequence (Q9Y4K0 whole entry): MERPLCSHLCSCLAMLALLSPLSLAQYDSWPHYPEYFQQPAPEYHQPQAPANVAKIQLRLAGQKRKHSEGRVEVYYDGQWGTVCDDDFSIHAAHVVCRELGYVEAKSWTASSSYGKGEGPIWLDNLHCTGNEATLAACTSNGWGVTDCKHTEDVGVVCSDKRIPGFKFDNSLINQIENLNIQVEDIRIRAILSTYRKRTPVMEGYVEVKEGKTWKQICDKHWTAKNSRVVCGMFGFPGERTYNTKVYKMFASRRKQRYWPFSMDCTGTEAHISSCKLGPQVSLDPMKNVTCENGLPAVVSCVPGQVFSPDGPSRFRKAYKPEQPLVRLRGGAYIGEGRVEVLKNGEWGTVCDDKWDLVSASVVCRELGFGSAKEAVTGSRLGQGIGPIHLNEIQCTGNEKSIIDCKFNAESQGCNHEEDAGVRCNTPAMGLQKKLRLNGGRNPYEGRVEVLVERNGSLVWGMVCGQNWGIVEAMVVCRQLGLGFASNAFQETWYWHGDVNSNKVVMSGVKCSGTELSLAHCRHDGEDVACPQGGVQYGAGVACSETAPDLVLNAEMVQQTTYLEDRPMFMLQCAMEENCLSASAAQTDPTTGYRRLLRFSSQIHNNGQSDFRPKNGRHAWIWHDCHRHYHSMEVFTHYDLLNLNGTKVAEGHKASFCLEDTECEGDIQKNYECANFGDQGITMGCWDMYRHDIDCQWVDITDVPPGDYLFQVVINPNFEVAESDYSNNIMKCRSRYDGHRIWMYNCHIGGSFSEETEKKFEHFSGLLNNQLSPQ
The experiment in a line: Inhibition of recombinant human C-terminal His-tagged […] (1-774 residues) expressed in mouse myeloma cells assessed as inhibition of collagen oxidation measured every 1 min for 3 hrs by Amplex-Red oxidation assay. The series is classed as cell-based. The essentials: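 Rat tail type I collagen (1.5 mg/mL in 50 mM borate pH 8.2) combined with rhLOXL2 with or without inhibitor (BAPN 100 µM control). Amplex Red (120 µM)/HRP (1.5 U/mL) mix added. Fluorescence read every 1 min for 3 h at 37 °C; slope from the linear 20-40 min phase used for IC50.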

Take `CCOC(=O)c1ccc2c(c1)c(-c1cccc(S(=O)(=O)N(C)C)c1)c(C)n2C/C(F)=C/CN.Cl`: the Activity result in the series on Mus musculus was “Non-Toxic”.

What is called pIC50 is the IC50 on a negative log10 scale, so that one unit is a factor of ten. In general, bioavailability refers to the share of a dose that reaches the circulation, judged against a reference dose that is usually intravenous. A higher bioavailability goes with good availability. Consider `Cc1c(-c2cccc(S(=O)(=O)N(C)C)c2)c2cc(C(=O)O)ccc2n1C/C(F)=C/CN.Cl`, for which the negative-log IC50 (pIC50) at Protein-lysine 6-oxidase was 5.76; on Lysyl oxidase homolog 1, 5.65; on Lysyl oxidase homolog 2, 7.89. Moreover, the bioavailability in series [1] is less than 1%.
